Lung fibro prol – blocks proliferation of human lung fibroblasts; LL 47 human lung fibroblast viability, ATP luminescence; active compounds read low; viability, % at 10 µM; 1.1% of 85,000 active;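 active = viability at or below 50% in the single dose screen; inactive = viability above 50%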;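 note: compound exposure lasted 72 h before the ATP readout; 100% = median luminescence of untreated cell-only wells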
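Signal: luminescent ATP detection, CellTiter-Glo; assay system: LL 47 human lung fibroblasts; input: 1,150 cells/well; incubation: overnight cell rest, 72 h compound treatment at 37 °C; measure: % viability versus median cells-only luminescence; medium: IMEM growth medium with 15% fetal bovine serum; dosing: compound addition at 0.1% DMSO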
HUVEC prolif 384 – human endothelial cell proliferation inhibition; HUVEC proliferation, CellTiter-Glo luminescence, 72 h; active compounds read low; viability, % at 10 µM (by protocol); 1.1% of 86,000 active; AID 648;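 active = viability at or below 30%; inactive = viability above 30%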;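 note: 100% = median luminescence of DMSO-only cell control wells on each plate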
H69AR inhibit – blocks growth of human H69AR lung tumor cells; 6% of 85,000 active; AID 598; viability, % at 10 µM; H69AR lung tumor viability, ATP luminescence, 72 h; active compounds read low;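 active = viability at or below 40%; inactive = viability above 40%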;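 note: multidrug resistant small cell line overexpressing MRP-1 efflux transporter; 100% = mean luminescence of untreated control wells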
Jurkat viability – reduces viability or proliferation of Jurkat cells; Jurkat E6.1 viability, ATP luminescence, 48 h; inhibition, % at 4 µM; 1.2% of 56,000 active; AID 463;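 active = inhibition above the mean inhibition of all tested compounds plus 3 SD, cut at about 28% in these data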
* hit, by the source's call; . = no result given. Shown are actives, neighbours in structure and some others; about 6.4% of the full set was active somewhere.

SMILES	Lung fibro prol	HUVEC prolif 384	H69AR inhibit	Jurkat viability
Cc1cc(F)ccc1S(=O)(=O)Nc1ccccc1C(=O)Nc1ccc2[nH]c(=O)[nH]c2c1	92	82	112	.
CCC(C)n1c(SCC(=O)Nc2cc(C)on2)nc2ccccc2c1=O (configuration not stated)	97	80	26*	.
c1ccc(C(Cc2nc(-c3ccncc3)no2)c2ccccc2)cc1	93	91	88	58*
COC(=O)c1ccc2c(=O)n(CCCCCC(=O)NCc3ccc4c(c3)OCO4)c(=O)[nH]c2c1	94	98	87	.
COc1ccc(-c2nnn(CC(=O)N(Cc3cccs3)C(C)C(=O)NC3CCCC3)n2)cc1OC (configuration not stated)	92	91	105	0
Cc1cc(C)n(-c2ccc(C(=O)Nc3nc4ccccc4s3)cc2)n1	102	60	15*	4
O=C1CCCN1CCC1CCN(C2CC(=O)N(c3ccc(Cl)cc3)C2=O)CC1 (configuration not stated)	104	103	100	-5
Cc1cc(NC(=O)CN2CCc3ccccc3C2)nc2c1c(=O)oc1ccccc12	86	84	28*	1
CCOC(=O)/C(=N/Nc1ccccc1)c1csc(Nc2ccccc2)n1	92	81	11*	.
O=C(O)CCC(=O)Nc1ccc(N2CCCCCC2)cc1	91	95	84	.
CCCCNC(=O)Nc1nnc(-c2ccc(OCC)cc2)o1	97	90	45	.
Cc1cc(C(=O)CSc2nnc(Nc3ccccc3)s2)c(C)n1CC1CCCO1 (configuration not stated)	96	80	101	-2
COc1cc(/C=C/c2ccc3cccc(OC)c3n2)c(OC(C)=O)c([N+](=O)[O-])c1	94	15*	6.1*	.
COc1cc(C(=O)Oc2cccc(C=O)c2)cc(OC)c1OC	86	73	25*	.
COc1ccc(-n2nnnc2SCC(=O)c2ccc(O)c(O)c2)cc1	89	61	26*	24
O=C(NCc1ccccc1)c1ccc(S(=O)(=O)N2CCCc3ccccc32)cc1	93	91	61	.
O=C(CN1C(=O)c2ccccc2S1(=O)=O)N1CCN(Cc2ccc3c(c2)OCO3)CC1	95	109	95	1
O=S1(=O)N=C2CCCN2C(c2ccc(F)cc2)N1 (configuration not stated)	102	103	101	2
CC(C)c1ccc(C2C3CSCC=C3C(C#N)=C(N)C2(C#N)C#N)cc1 (configuration not stated)	86	6.8*	1.4*	.
CN(C)c1nc(N)nc(Cn2ccnc2)n1	93	82	81	-6
Cc1cc(C)n(CC(O)Cn2c3ccccc3c3ccccc32)c(=O)n1 (configuration not stated)	102	100	106	0
O=C(O)c1ccc(-c2cccc(Cl)c2)o1	103	94	90	.
Fc1ccc(Br)cc1C1C=C(c2ccc(Br)cc2)Nc2ncnn21 (configuration not stated)	60	63	18*	.
COc1ccc(-c2nc(CN3CCC(C(=O)NC(C)C)CC3)c(C)o2)cc1OC	98	91	82	-5
CCc1ccc(/C=N/Nc2nn[nH]n2)cc1	107	100	95	.
SMILES	Lung fibro prol	HUVEC prolif 384	H69AR inhibit	Jurkat viability
Cn1c(=O)c(C(=O)NC2CCCCCCC2)c(O)c2ccccc21	96	102	99	-4
FC(F)(F)c1cc(-c2cccs2)nc(-n2cc(Cl)cn2)n1	95	104	93	.
COC(=O)c1cc(Br)c(=O)n(-c2cccc(F)c2)c1	94	98	86	.
Cc1ccc(S(=O)(=O)N(CCC(=O)O)Cc2ccc(Cl)cc2)cc1	95	86	94	.
Cc1cc(C)n(-c2nc3c(c(=O)[nH]c(=O)n3C)n2CC(O)COc2ccc(Cl)cc2Cl)n1 (configuration not stated)	72	48	13*	.
O=C(CSc1nnc(-c2c[nH]c3ccccc23)o1)N(Cc1ccccc1)c1ccc(F)cc1	108	82	56	-8
CC(C)Cc1nc2oc3c(Cl)ncnc3c2c2c1CCC2	45*	3.3*	70	.
CSc1nc2n(n1)C(c1ccccn1)C1=C(CC(C)(C)CC1=O)N2 (configuration not stated)	98	103	54	.
Cn1c(SCC(=O)N(C2CCCCC2)C2CCCCC2)nnc1-c1cccs1	75	81	20*	-14
O=S(=O)(/C=C/c1ccccc1)n1cnc2ccccc21	68	84	20*	-6
COc1c(Br)cc(Br)cc1C(=O)O	101	104	93	-3
CCOC(=O)CSc1nc2ccc(N3CCOCC3)cc2c(=O)n1Cc1ccc2c(c1)OCO2	91	88	94	.

Compound activity from PubChem.
